Screening results from PubChem BioAssay.
Compounds with a hit are over-represented: about 1.8% of the library has one in this group of screens.
Statin myotox sup – protects C2C12 myotubes from simvastatin toxicity; rescue of ATP level, % at 7.49 µM; ATP luminescence, 48 h; scaled: DMSO 0, geranylgeraniol control 100; 0.78% of 330,000 active;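 active = mean ATP rescue above about 67%, or every replicate alone reaching that limit, limit read from the data, passing the limit was not always enough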;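 note: myotubes were challenged with 10 µM simvastatin during compound exposure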
Efflux pump inh – inhibitors of Candida antifungal efflux pumps expressed in yeast; S. cerevisiae Candida pump triplex, Nile Red efflux; inhibition, % at 10 µM; 0.44% of 330,000 active;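 active = plate passing quality check with inhibition over a set limit, or well fluorescence over plate mean plus 4 SD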;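 note: Nile Red retained in pooled yeast measured as flow cytometry median fluorescence; higher means more Nile Red kept so more efflux inhibition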
SUMO Mot1 rescue – inhibitors of SUMOylation pathway: yeast Mot1-301 growth rescue; S. cerevisiae Mot1-301 growth rescue, ATP luminescence, 38.5C; percent above DMSO median, 100 means doubled; growth rescue, % at 18.8 µM; 1% of 320,000 active; AID 2716;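 active = every valid replicate shows activation above 250% relative to neutral control wells; inactive = the rest, any valid replicate at or below 250%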
Cneo AK release – causes C. neoformans cell lysis. adenylate kinase release luminescence, 4 h; normalised: neutral wells 0, clomiphene wells 100. lysis activity, % at 15 µM. 0.2% of 360,000 active. AID 651654;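 active = mean lysis activity across replicates of at least 80%, whatever share of replicates individually reach that level; inactive = mean lysis activity below 80%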
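Material: C. neoformans cells; Schedule: 4 h static compound exposure, 37 °C, read 1 h post-reagent; Measured by: adenylate kinase release luminescence; Read-out: signal increase indicating cell lysis; Controls: Clomiphene as positive lysis control.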
Yeast Mot1 SUMO – inhibits SUMO pathway, affecting Mot1-301 yeast growth; AID 493004; S. cerevisiae Mot1-301 galactose growth, ATP luminescence, 24 h; -100 = growth of slx-deleted rescue strain; shares compounds with SUMO Mot1 rescue; 2,300 tested, under 10 active; growth activity, percent, % at 42 µM;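 active = Signal drops as the depositor expects, and the fitted half-maximal dose is no more than ten times the top valid tested dose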;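 note: more negative values mean stronger growth rescue toward the control strain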
Numbers stand for hits.

OCc1cccc(-c2csc(C(O)(c3ccccc3)C(F)(F)F)n2)c1 (centres undefined) was read as Statin myotox sup inactive and Cneo AK release inactive.
Screening Clc1ccc(CN(Cc2ccccc2)C(c2cccs2)c2nnnn2C2CCCC2)cc1 (centres undefined) returned Statin myotox sup inactive, Efflux pump inh inactive, SUMO Mot1 rescue 657, Cneo AK release inactive and Yeast Mot1 SUMO inactive.
c1ccc(CCCc2nc(-c3cccnc3)no2)cc1 was read as Statin myotox sup inactive, Efflux pump inh inactive, SUMO Mot1 rescue 628, Cneo AK release inactive and Yeast Mot1 SUMO inactive.
For COc1ccc(-c2c(C)nn3c(C)cc(C)nc23)cc1 the results were Statin myotox sup inactive, Efflux pump inh inactive, SUMO Mot1 rescue 519.3, Cneo AK release inactive and Yeast Mot1 SUMO inactive.
COc1cc(NC(=O)c2cc(Cl)ccc2Cl)ccc1-c1cc2ccccc2oc1=O was read as Statin myotox sup inactive, Efflux pump inh inactive, SUMO Mot1 rescue 405.8, Cneo AK release inactive and Yeast Mot1 SUMO inactive.
For COc1cccc(/C=C2\SC(N3CCC(C)CC3)=NC2=O)c1OC the results were Statin myotox sup inactive, Efflux pump inh inactive, SUMO Mot1 rescue 615, Cneo AK release inactive and Yeast Mot1 SUMO inactive.
Screening CSCC[C@H](NC(=O)CC(C)(C)C)c1nc2ccccc2[nH]1 returned Statin myotox sup inactive, Efflux pump inh inactive, SUMO Mot1 rescue 422, Cneo AK release inactive and Yeast Mot1 SUMO inactive.
Screening O=C(CCC(=O)OC(C(=O)c1ccccc1)c1ccccc1)Nc1ccccc1 (centres undefined) returned Statin myotox sup inactive, Efflux pump inh inactive, SUMO Mot1 rescue 415, Cneo AK release inactive and Yeast Mot1 SUMO inactive.
Screening CCc1c(C(=O)N2CCN(c3ccccc3F)CC2)[nH]c(C)c1C(C)=O returned Statin myotox sup inactive, Efflux pump inh inactive, SUMO Mot1 rescue active, Cneo AK release inactive and Yeast Mot1 SUMO inactive.
O=C(CC1(CC2=NS(=O)(=O)c3ccccc3N2)CCCC1)NCCc1ccccc1 was read as Efflux pump inh inactive, SUMO Mot1 rescue 614, Cneo AK release inactive and Yeast Mot1 SUMO inactive.
`CC(NC(=O)C1CCCN(S(=O)(=O)N2CCOCC2)C1)c1ccccc1` (centres undefined) gave Statin myotox sup inactive, Efflux pump inh inactive, SUMO Mot1 rescue 368, Cneo AK release inactive and Yeast Mot1 SUMO inactive.
`COC(=O)c1ccc2[nH]c(C(C)(C)O)c(C)c2c1` gave Statin myotox sup inactive, Efflux pump inh inactive, SUMO Mot1 rescue 684.2, Cneo AK release inactive and Yeast Mot1 SUMO inactive.
For c1ccc(-c2cc3cc4c(cc3cn2)OCO4)cc1 the results were Statin myotox sup inactive, Efflux pump inh inactive, SUMO Mot1 rescue 528, Cneo AK release inactive and Yeast Mot1 SUMO inactive.
`O=C(O)C1=C[C@@H](C2CC2)C[C@@H](OCCCCO)O1` gave Statin myotox sup inactive, SUMO Mot1 rescue inactive and Cneo AK release inactive.
Screening Oc1c(Br)cc(/C=N/n2c(-c3ccccc3)n[nH]c2=S)c(Br)c1O returned Efflux pump inh inactive and SUMO Mot1 rescue inactive.
`Cc1c(C(=O)N2CCN(CCc3ccccc3)CC2)oc2ccccc12` gave Statin myotox sup inactive, Efflux pump inh inactive, SUMO Mot1 rescue 707, Cneo AK release inactive and Yeast Mot1 SUMO inactive.
O=C(c1[nH]c(C(F)(F)F)nc1-c1ccccc1)N1CCN(c2ncc(C(F)(F)F)cc2Cl)CC1 was read as Statin myotox sup inactive and Cneo AK release inactive.
O=C(C[C@@H]1CC[C@@H]2[C@H](COC[C@@H](O)CN2C(=O)c2cnccn2)O1)NCc1ccc(Oc2ccccc2)cc1 was read as Statin myotox sup inactive and Cneo AK release inactive.
`Cc1ccc(S(=O)(=O)/N=C(/Nc2ccc([N+](=O)[O-])cc2[N+](=O)[O-])c2ccccc2)cc1` gave Efflux pump inh inactive, SUMO Mot1 rescue 415 and Yeast Mot1 SUMO inactive.
`N/C(Cn1cncn1)=N\NC(=O)c1ccc(Cl)cc1Cl` gave Efflux pump inh inactive, SUMO Mot1 rescue 778.1 and Yeast Mot1 SUMO inactive.
Screening C[C@@H]1CN([C@H](C)CO)C(=O)Cc2cc(NC(=O)Nc3ccc(C(F)(F)F)cc3)ccc2O[C@@H]1CN(C)C returned Statin myotox sup inactive and Cneo AK release inactive.
C[C@@H]1CN([C@H](C)CO)C(=O)c2cc(C3=CCCCC3)cnc2O[C@H]1CN(C)C(=O)c1ccccc1 was read as Statin myotox sup inactive and Cneo AK release inactive.
O=C1CC(c2ccc(S(=O)(=O)NCc3ccccc3)cc2)CN1 (centres undefined) was read as Statin myotox sup inactive, Efflux pump inh inactive, SUMO Mot1 rescue inactive and Cneo AK release inactive.
Screening CC(C)(C)n1ncc2c(=O)n(CC(=O)c3ccc(Cl)cc3)cnc21 returned Statin myotox sup inactive, Efflux pump inh inactive, SUMO Mot1 rescue inactive and Cneo AK release inactive.
For COC(=O)c1cc(NC(=O)CN(c2ccc3c(c2)OCO3)S(C)(=O)=O)ccc1Cl the results were Efflux pump inh inactive, SUMO Mot1 rescue inactive and Cneo AK release inactive.
